Data: ChEMBL document CHEMBL1154899, “Synthesis and biological evaluation of caffeic acid 3,4-dihydroxyphenethyl ester” (J Nat Prod, 2010)
Values after ≈ are worked out from the molar mass of the structure shown.

Key:
Type in all cases: functional
NCI-H23 [1] = assay: Antiproliferative activity against human NCI-H23 cells assessed as cell growth at 50 uM by SRB assay; settings: read-out: Activity
NCI-H322M = assay: Antiproliferative activity against human NCI-H322M cells assessed as cell growth at 50 uM by SRB assay; settings: read-out: Activity
NCI-H460 [2] = assay: Antiproliferative activity against human NCI-H460 cells assessed as cell growth at 50 uM by SRB assay; settings: read-out: Activity
SW-620 [3] = assay: Antiproliferative activity against human SW620 cells assessed as cell growth at 50 uM by SRB assay; settings: read-out: Activity
SF-268 = assay: Antiproliferative activity against human SF268 cells assessed as cell growth at 50 uM by SRB assay; settings: read-out: Activity
KM12 [4] = assay: Antiproliferative activity against human KM12 cells assessed as cell growth at 5 uM by SRB assay; settings: read-out: Activity
SF-295 [5] = assay: Antiproliferative activity against human SF295 cells assessed as cell growth at 5 uM by SRB assay; settings: read-out: Activity
LOX IMVI = assay: Antiproliferative activity against human LOXIMVI cells assessed as cell growth at 5 uM by SRB assay; settings: read-out: Activity
MCF7 = assay: Antiproliferative activity against human MCF7 cells assessed as cell growth at 5 uM by SRB assay; settings: read-out: Activity
A498 [6] = assay: Antiproliferative activity against human A498 cells assessed as cell growth at 50 uM by SRB assay; settings: read-out: Activity
ACHN = assay: Antiproliferative activity against human ACHN cells assessed as cell growth at 50 uM by SRB assay; settings: read-out: Activity
SN12C [7] = assay: Antiproliferative activity against human SN12C cells assessed as cell growth at 50 uM by SRB assay; settings: read-out: Activity
A498 [8] = assay: Antiproliferative activity against human A498 cells assessed as cell growth at 500 uM by SRB assay; settings: read-out: Activity
SK-MEL-5 = assay: Antiproliferative activity against human SK-MEL-5 cells assessed as cell growth at 5 mM by SRB assay; settings: read-out: Activity
NCI-H522 = assay: Antiproliferative activity against human NCI-H522 cells assessed as cell growth at 5 mM by SRB assay; settings: read-out: Activity
HCC 2998 = assay: Antiproliferative activity against human HCC2998 cells assessed as cell growth at […] by SRB assay; settings: read-out: Activity
HT-29 = assay: Antiproliferative activity against human HT-29 cells assessed as cell growth at […] by SRB assay; settings: read-out: Activity
MOLT-4 [9] = assay: Antiproliferative activity against human MOLT4 cells assessed as cell growth at 500 uM by SRB assay; settings: read-out: Activity
A549 [10] = assay: Antiproliferative activity against human A549 cells assessed as cell growth at 500 uM by SRB assay; settings: read-out: Activity
NCI-H23 [11] = assay: Antiproliferative activity against human NCI-H23 cells assessed as cell growth at 500 uM by SRB assay; settings: read-out: Activity
NCI-H460 [12] = assay: Antiproliferative activity against human NCI-H460 cells assessed as cell growth at 500 uM by SRB assay; settings: read-out: Activity
COLO 205 = assay: Antiproliferative activity against human COLO205 cells assessed as cell growth at 500 uM by SRB assay; settings: read-out: Activity
KM12 [13] = assay: Antiproliferative activity against human KM12 cells assessed as cell growth at 500 uM by SRB assay; settings: read-out: Activity
SW-620 [14] = assay: Antiproliferative activity against human SW620 cells assessed as cell growth at 500 uM by SRB assay; settings: read-out: Activity
OVCAR-5 = assay: Antiproliferative activity against human OVCAR5 cells at 50 uM by SRB assay
[15] = system: Radical scavenging activity; assay: Antioxidant activity assessed as DPPH radical scavenging activity after 20 mins
Procedure, shortened: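 Test solution at several concentrations (100 µL) mixed with 900 µL of 0.04 mg/mL DPPH in methanol, held 20 min at room temperature, absorbance read at 517 nm. Inhibition % = [(Ac − As)/Ac] × 100, with a blank holding 100 µL methanol in place of sample. Inhibition plotted against concentration; EC50 (mean ± SD) from linear regression of three determinations.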

HCT-116 = assay: Antiproliferative activity against human HCT116 cells by SRB assay
SW-620 [16] = assay: Antiproliferative activity against human SW620 cells by SRB assay
Malme-3M = assay: Antiproliferative activity against human MALME-3M cells by SRB assay
SK-MEL-28 [17] = assay: Antiproliferative activity against human SK-MEL-28 cells by SRB assay
SN12C [18] = assay: Antiproliferative activity against human SN12C cells by SRB assay
SK-MEL-28 [19] = assay: Antiproliferative activity against human SK-MEL-28 cells assessed as cell growth at 0.5 uM by SRB assay; settings: read-out: Activity
786-0 = assay: Antiproliferative activity against human 786-0 cells assessed as cell growth at 0.5 uM by SRB assay; settings: read-out: Activity
MDA-MB-231 = assay: Antiproliferative activity against human MDA-MB-231 cells assessed as cell growth at 0.5 uM by SRB assay; settings: read-out: Activity
K562 = assay: Antiproliferative activity against human K562 cells assessed as cell growth at 0.5 uM by SRB assay; settings: read-out: Activity
A549 [20] = assay: Antiproliferative activity against human A549 cells assessed as cell growth at 0.5 uM by SRB assay; settings: read-out: Activity
SF-295 [21] = assay: Antiproliferative activity against human SF295 cells assessed as cell growth at 0.5 uM by SRB assay; settings: read-out: Activity
SNB-19 = assay: Antiproliferative activity against human SNB19 cells assessed as cell growth at 0.5 uM by SRB assay; settings: read-out: Activity
SK-MEL-2 = assay: Antiproliferative activity against human SK-MEL-2 cells assessed as cell growth at 0.5 uM by SRB assay; settings: read-out: Activity
HL-60(TB) = assay: Antiproliferative activity against human HL-60(TB) cells assessed as cell growth at 5 uM by SRB assay; settings: read-out: Activity
MOLT-4 [22] = assay: Antiproliferative activity against human MOLT4 cells assessed as cell growth at 5 uM by SRB assay; settings: read-out: Activity
EKVX = assay: Antiproliferative activity against human EKVX cells assessed as cell growth at 5 uM by SRB assay; settings: read-out: Activity
[23] = read-out: LC50 (the source's name)
[24] = read-out: pLC50 (the source's name) (converted)

O=C(/C=C/c1ccc(O)c(O)c1)OCCc1ccc(O)c(O)c1
growth at 50 µM (NCI-H23 [1]): 89%
growth at 50 µM (NCI-H322M): 97%
growth at 50 µM (NCI-H460 [2]): 100%
growth at 50 µM (SW-620 [3]): 98%
growth at 50 µM (SF-268): 85%
growth at 5 µM (KM12 [4]): 95%
growth at 5 µM (SF-295 [5]): 89%
growth at 5 µM (LOX IMVI): 101%
growth at 5 µM (MCF7): 108%
growth at 50 µM (A498 [6]): 95%
growth at 50 µM (ACHN): 89%
growth at 50 µM (SN12C [7]): 81%
growth at 500 µM (A498 [8]): 68%
growth at 5000 µM (SK-MEL-5): -1%
growth at 5000 µM (NCI-H522): -30%
growth (HCC 2998): 18%
growth (HT-29): 34%
growth at 500 µM (MOLT-4 [9]): 39%
growth at 500 µM (A549 [10]): 96%
growth at 500 µM (NCI-H23 [11]): 78%
growth at 500 µM (NCI-H460 [12]): 94%
growth at 500 µM (COLO 205): 84%
growth at 500 µM (KM12 [13]): 59%
growth at 500 µM (SW-620 [14]): 64%
Activity (OVCAR-5): 97%
EC50 [15]: 4.7 µg/mL (≈ 14.9 µM)
GI50 (HCT-116; read-out: GI50): 11.2 µM
CC50 (HCT-116; [23]): > 50 µM
TGI (HCT-116; read-out: TGI): > 50 µM
GI50 (HCT-116; read-out: pGI50 (converted)): 11.2 µM
CC50 (HCT-116; [24]): > 50.1 µM
TGI (HCT-116; read-out: pTGI): > 50.1 µM
GI50 (SW-620 [16]; read-out: GI50): 10.2 µM
CC50 (SW-620 [16]; [23]): > 50 µM
TGI (SW-620 [16]; read-out: TGI): > 50 µM
GI50 (SW-620 [16]; read-out: pGI50 (converted)): 10.2 µM
CC50 (SW-620 [16]; [24]): > 50.1 µM
TGI (SW-620 [16]; read-out: pTGI): > 50.1 µM
GI50 (Malme-3M; read-out: GI50): 18.6 µM
CC50 (Malme-3M; [23]): > 50 µM
TGI (Malme-3M; read-out: TGI): > 50 µM
GI50 (Malme-3M; read-out: pGI50 (converted)): 18.6 µM
CC50 (Malme-3M; [24]): > 50.1 µM
TGI (Malme-3M; read-out: pTGI): > 50.1 µM
GI50 (SK-MEL-28 [17]; read-out: GI50): 6.51 µM
CC50 (SK-MEL-28 [17]; [23]): > 50 µM
TGI (SK-MEL-28 [17]; read-out: TGI): > 50 µM
GI50 (SK-MEL-28 [17]; read-out: pGI50 (converted)): 6.46 µM
CC50 (SK-MEL-28 [17]; [24]): > 50.1 µM
TGI (SK-MEL-28 [17]; read-out: pTGI): > 50.1 µM
GI50 (SN12C [18]; read-out: GI50): 9.09 µM
CC50 (SN12C [18]; [23]): > 50 µM
TGI (SN12C [18]; read-out: TGI): > 50 µM
GI50 (SN12C [18]; read-out: pGI50 (converted)): 9.12 µM
CC50 (SN12C [18]; [24]): > 50.1 µM
TGI (SN12C [18]; read-out: pTGI): > 50.1 µM
growth at 0.5 µM (SK-MEL-28 [19]): 97%
growth at 0.5 µM (786-0): 97%
growth at 0.5 µM (MDA-MB-231): 113%
growth at 0.5 µM (K562): 107%
growth at 0.5 µM (A549 [20]): 105%
growth at 0.5 µM (SF-295 [21]): 98%
growth at 0.5 µM (SNB-19): 93%
growth at 0.5 µM (SK-MEL-2): 86%
growth at 5 µM (HL-60(TB)): 85%
growth at 5 µM (MOLT-4 [22]): 97%
growth at 5 µM (EKVX): 84%
